Experimental data published in ChEMBL document CHEMBL3259739, “Synthesis and structure-activity relationship of trisubstituted thiazoles as Cdc7 kinase inhibitors” (Eur J Med Chem, 2014).
Values belong to the molecule of their own block, whether it stands above or below them. The source made the active and inactive calls.

How the values were obtained:
[1] = target: T1, CDC7/DBF4 (Cell division cycle 7-related protein kinase/Activator of S phase kinase) (Homo sapiens, UniProt O00311); experiment: Inhibition of Cdc7/Dbf4 (unknown origin) using 0.75 uM of ATP as substrate by AlphaScreen assay; assay type: protein-complex assay
Procedure, shortened: (§1)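 Mechanism-of-action AlphaScreen run with 6 nM Cdc7/Dbf4 and 10 nM biotinylated MCM2 substrate. […] Reaction time was 2 h. Phospho-Ser53 MCM2 was read by antibody-bound acceptor beads with streptavidin donor beads. Rates and Ki were fitted to a competitive inhibition model.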

[2] = target: T1, CDC7/DBF4 (Cell division cycle 7-related protein kinase/Activator of S phase kinase); experiment: Inhibition of Cdc7/Dbf4 (unknown origin) using 0.188 uM of ATP as substrate by AlphaScreen assay; assay type: protein-complex assay; procedure, shortened: as §1
[3] = target: T1, CDC7/DBF4 (Cell division cycle 7-related protein kinase/Activator of S phase kinase); experiment: Inhibition of Cdc7/Dbf4 (unknown origin) using 0.094 uM of ATP as substrate by AlphaScreen assay; assay type: protein-complex assay; procedure, shortened: as §1
[4] = target: T1, CDC7/DBF4 (Cell division cycle 7-related protein kinase/Activator of S phase kinase); experiment: Inhibition of Cdc7/Dbf4 (unknown origin) using 0.023 uM of ATP as substrate by AlphaScreen assay; assay type: protein-complex assay
Procedure, shortened: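 AlphaScreen with 6 nM Cdc7/Dbf4 and 10 nM biotinylated His/avitag MCM2 (aa1-467) substrate. Phospho-Ser53 MCM2 detected with antibody-bound Protein A acceptor and streptavidin donor beads. Rates fitted by Michaelis–Menten and double-reciprocal plots.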

[5] = test system: MDR1; experiment: Apparent permeability of the compound in pig LLC-PK1 cells expressing MDR1; assay type: ADME, cell-based, Sus scrofa
[6] = test system: rat MDR1; experiment: Apparent permeability of the compound in pig LLC-PK1 cells expressing rat MDR1; assay type: ADME, cell-based, Sus scrofa
[7] = test system: MDR1; experiment: Efflux ratio of permeability of the compound in pig LLC-PK1 cells expressing MDR1; assay type: ADME, cell-based, Sus scrofa
[8] = target: T2, CDC7/DBF4 (Cell division cycle 7-related protein kinase/Activator of S phase kinase) (Homo sapiens) (UniProt Q9UBU7+O00311); experiment: Ratio of IC50 for Cdc7/Dbf4 in human HCT116 cells to IC50 for Cdc7/Dbf4 (unknown origin); assay type: cell-based; conditions: HCT-116
[9] = target: T2, CDC7/DBF4 (Cell division cycle 7-related protein kinase/Activator of S phase kinase) (Homo sapiens); experiment: Inhibition of Cdc7/Dbf4 in human HCT116 cells assessed as reduction of MCM2 phosphorylation after 14 hrs; assay type: cell-based; conditions: HCT-116
Procedure, shortened: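 HCT-116 cells were exposed to inhibitor across a 22-point dose response for 14 h. They were then immunostained for phospho-serine MCM2 using an Alexa Fluor 488 secondary, with a Hoechst nuclear counterstain. The percentage of cells with phospho-MCM2 signal above a threshold was scored by high-content imaging, and IC50 values were derived from that.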

[10] = test system: HCT-116; experiment: Cell cycle arrest in human HCT116 cells assessed as DNA accumulation at S/G2/M phase at 0.31 to 10 uM after 3 days using propidium iodide/RNase staining by flow cytometry; assay type: functional, cell-based
Procedure, shortened: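 HCT-116 cells exposed to inhibitor for 3 d at the indicated concentrations. Cells harvested with Cell Stripper buffer, fixed in 70% ethanol, stained with propidium iodide/RNase, and DNA content analysed by flow cytometry.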

[11] = test system: HCT-116; experiment: Induction of aberrant mitosis in human HCT116 cells at 1.25 uM after 72 hrs […]; assay type: functional, cell-based
[12] = target: T1, CDC7/DBF4 (Cell division cycle 7-related protein kinase/Activator of S phase kinase); experiment: Inhibition of Cdc7/Dbf4 (unknown origin) using 54 uM of ATP as substrate by AlphaScreen assay; assay type: protein-complex assay
[13] = target: T1, CDC7/DBF4 (Cell division cycle 7-related protein kinase/Activator of S phase kinase); experiment: Inhibition of Cdc7/Dbf4 (unknown origin) using 18 uM of ATP as substrate by AlphaScreen assay; assay type: protein-complex assay
[14] = target: T1, CDC7/DBF4 (Cell division cycle 7-related protein kinase/Activator of S phase kinase); experiment: Inhibition of Cdc7/Dbf4 (unknown origin) using 0.222 uM of ATP as substrate by AlphaScreen assay; assay type: protein-complex assay
[15] = target: T1, CDC7/DBF4 (Cell division cycle 7-related protein kinase/Activator of S phase kinase); experiment: Inhibition of Cdc7/Dbf4 (unknown origin) using 0.074 uM of ATP as substrate by AlphaScreen assay; assay type: protein-complex assay
[16] = target: T1, CDC7/DBF4 (Cell division cycle 7-related protein kinase/Activator of S phase kinase); experiment: Inhibition of Cdc7/Dbf4 (unknown origin) using 0.037 uM of ATP as substrate by AlphaScreen assay; assay type: protein-complex assay
[17] = Fraction unbound in mouse plasma; assay type: ADME, cell-free
[18] = AUC (0 to t) in Sprague-Dawley rat at 2 mg/kg, iv; assay type: ADME, organism-based; design: dose 2 mg/kg, route intravenous; conditions: plasma
[19] = AUC (0 to infinity) in Sprague-Dawley rat at 2 mg/kg, iv; assay type: ADME, organism-based; design: time infinity, dose 2 mg/kg, route intravenous; conditions: plasma
[20] = Mean residence time in Sprague-Dawley rat at 2 mg/kg, iv; assay type: ADME, organism-based; design: dose 2 mg/kg, route intravenous; conditions: in vivo
[21] = Half life in Sprague-Dawley rat at 2 mg/kg, iv; assay type: ADME, organism-based; design: dose 2 mg/kg, route intravenous; conditions: in vivo
[22] = Volume of distribution at steady state in Sprague-Dawley rat at 2 mg/kg, iv; assay type: ADME, organism-based; design: dose 2 mg/kg, route intravenous; conditions: in vivo, read-out: Vdss
[23] = AUC (0 to t) in Sprague-Dawley rat at 5 mg/kg, po; assay type: ADME, organism-based; design: dose 5 mg/kg, route oral; conditions: plasma
[24] = AUC (0 to infinity) in Sprague-Dawley rat at 5 mg/kg, po; assay type: ADME, organism-based; design: time infinity, dose 5 mg/kg, route oral; conditions: plasma
[25] = Cmax in Sprague-Dawley rat at 5 mg/kg, po; assay type: ADME, organism-based; design: dose 5 mg/kg, route oral; conditions: in vivo
[26] = Tmax in Sprague-Dawley rat at 5 mg/kg, po; assay type: ADME, organism-based; design: dose 5 mg/kg, route oral; conditions: in vivo
Procedure, shortened: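 Male Sprague-Dawley rats given 5 mg/kg orally in 2% HPMC, 1% Tween80, pH2 (an iv arm received 2 mg/kg in DMSO). Plasma was sampled from 0.25 to 24 h and analyzed by LC/MS.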

[27] = test system: Mus musculus; experiment: Inhibition of Cdc7/Dbf4 in NCR nude mouse xenografted with human HCT116 cells assessed as reduction of phosphorylated MCM2 level in tumor at 50 mg/kg, iv after 3 hrs; assay type: functional; conditions: HCT-116, 3 h
Procedure, shortened: (§2)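 Female athymic NCR/nu mice, 4–6 weeks old, bearing subcutaneous HCT-116 xenografts (5 × 10^6 cells in Matrigel) grown to about 250 mm3. Single iv dose formulated in 20% HPbCD, 1% HPMC, 1% PluronicF68, pH7 at 10 mg/ml; three mice per group. Tumors were homogenized in Tris lysis buffer with protease and phosphatase inhibitors. MSD capture with total MCM2 antibody, then phospho-Ser53 or total MCM2 detection by chemiluminescence; inhibition taken from the phospho/total ratio.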

[28] = test system: Mus musculus; experiment: Toxicity in NCR nude mouse xenografted with human HCT116 cells at 50 mg/kg, iv; assay type: organism-based, HCT-116; design: dose 50 mg/kg, route intravenous; conditions: in vivo
Procedure, shortened: (§3)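 Female athymic NCR/nu mice bearing subcutaneous HCT-116 xenografts (about 250 mm3) received a single iv dose in 20% HPbCD, 1% HPMC, 1% PluronicF68, pH7 (10 mg/ml); three mice per group. Tolerability was judged by observation over the 1–16 h sampling period.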

[29] = test system: Plasma; experiment: Unbound plasma concentration in NCR nude mouse xenografted with human HCT116 cells at 50 mg/kg, iv after 1 hr; assay type: ADME, organism-based, HCT-116; design: dose 50 mg/kg, route intravenous; conditions: in vivo
Procedure, shortened: (§4)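 HCT-116 xenograft NCR/nu mice (three per group) were given a single iv dose in 20% HPbCD, 1% HPMC, 1% PluronicF68, pH7 at 10 mg/ml. Plasma collected at the time points was measured by LC/MS. Values were converted to unbound concentrations using percent plasma protein binding in mouse serum.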

[30] = test system: Mus musculus; experiment: Inhibition of Cdc7/Dbf4 in NCR nude mouse xenografted with human HCT116 cells assessed as reduction of phosphorylated MCM2 level in tumor at 150 mg/kg, iv after 1 hr; assay type: functional; conditions: HCT-116, 1 h; procedure, shortened: as §2
[31] = test system: Plasma; experiment: Unbound plasma concentration in NCR nude mouse xenografted with human HCT116 cells at 150 mg/kg, iv after 1 hr; assay type: ADME, organism-based, HCT-116; design: dose 150 mg/kg, route intravenous; conditions: in vivo; procedure, shortened: as §4
[32] = test system: Mus musculus; experiment: Toxicity in NCR nude mouse xenografted with human HCT116 cells assessed as appearance of moribund at 150 mg/kg, iv after 6 hrs; assay type: organism-based, HCT-116; design: dose 150 mg/kg, route intravenous; conditions: in vivo; procedure, shortened: as §3

T1 sequence (Q9UBU7 whole entry): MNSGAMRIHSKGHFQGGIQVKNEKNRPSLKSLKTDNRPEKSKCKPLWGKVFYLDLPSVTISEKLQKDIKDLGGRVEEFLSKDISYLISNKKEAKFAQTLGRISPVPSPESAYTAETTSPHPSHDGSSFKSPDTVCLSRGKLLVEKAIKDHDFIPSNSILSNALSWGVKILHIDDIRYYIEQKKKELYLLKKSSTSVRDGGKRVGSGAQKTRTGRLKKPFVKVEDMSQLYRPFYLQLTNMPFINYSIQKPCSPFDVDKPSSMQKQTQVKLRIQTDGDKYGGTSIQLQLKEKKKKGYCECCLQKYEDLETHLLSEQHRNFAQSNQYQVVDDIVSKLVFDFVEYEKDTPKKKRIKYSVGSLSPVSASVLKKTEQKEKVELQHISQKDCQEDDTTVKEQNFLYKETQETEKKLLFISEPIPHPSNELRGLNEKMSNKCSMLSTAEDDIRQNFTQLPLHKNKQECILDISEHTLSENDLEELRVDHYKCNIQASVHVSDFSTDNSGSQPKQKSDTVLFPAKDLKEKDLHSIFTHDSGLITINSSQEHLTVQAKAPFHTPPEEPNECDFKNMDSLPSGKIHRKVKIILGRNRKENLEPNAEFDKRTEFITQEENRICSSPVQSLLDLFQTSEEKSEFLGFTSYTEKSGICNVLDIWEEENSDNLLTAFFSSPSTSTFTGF
T1 sequence (O00311 whole entry): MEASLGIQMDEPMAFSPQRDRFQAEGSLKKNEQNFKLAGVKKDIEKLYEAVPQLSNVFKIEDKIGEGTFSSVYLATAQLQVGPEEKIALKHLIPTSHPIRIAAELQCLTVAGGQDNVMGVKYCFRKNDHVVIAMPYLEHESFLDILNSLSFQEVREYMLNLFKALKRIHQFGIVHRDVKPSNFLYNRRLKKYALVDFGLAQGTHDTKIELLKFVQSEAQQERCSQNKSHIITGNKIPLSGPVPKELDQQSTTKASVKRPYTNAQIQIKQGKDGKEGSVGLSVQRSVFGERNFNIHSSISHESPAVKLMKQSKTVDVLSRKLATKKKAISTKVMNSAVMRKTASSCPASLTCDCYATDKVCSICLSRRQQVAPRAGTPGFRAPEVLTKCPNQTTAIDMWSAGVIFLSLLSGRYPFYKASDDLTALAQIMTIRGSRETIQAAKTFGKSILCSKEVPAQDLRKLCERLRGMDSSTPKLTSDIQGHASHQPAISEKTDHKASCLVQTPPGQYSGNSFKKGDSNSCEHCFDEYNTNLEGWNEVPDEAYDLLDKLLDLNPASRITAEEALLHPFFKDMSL
T2 sequence (O00311 whole entry, looked up): as the sequence (O00311 whole entry) above
T2 sequence (Q9UBU7 whole entry, looked up): as the sequence (Q9UBU7 whole entry) above

IC50 [1]: 0.316 µM | IC50 [2]: 0.547 µM | IC50 [3]: 0.528 µM | IC50 [4]: 0.3 µM | Papp [5]: ≥ 89 nm/s | Papp [6]: ≥ 89 nm/s | efflux ratio [7]: 1
Structure (SMILES): CCOC(=O)c1sc(-c2ccncc2)nc1O

Ratio IC50 [8]: > 30
Structure (SMILES): COc1ccc(-c2nc(-c3ccnc(N)n3)sc2C(N)=O)c(Cl)c1

Structure (SMILES): NC(=O)c1sc(-c2ccnc(N)n2)nc1-c1ccc(Cl)cc1Cl
IC90 [9]: 6.37 µM | Activity [10]: Active | Activity [11]: Active | IC50 [12]: 0.086 µM | IC50 [13]: 0.023 µM | IC50 [14]: 0.035 µM | IC50 [15]: 0.064 µM | IC50 [16]: 0.063 µM | fraction unbound [17]: 0.09 | AUC(0-t) [18]: 0.518 µg·h/mL | AUC(0-inf) [19]: 0.521 µg·h/mL | MRT [20]: 1.15 h | half-life [21]: 6.56 h | Vd [22]: 4.43 L/kg | AUC(0-t) [23]: 0.0833 µg·h/mL | AUC(0-inf) [24]: 0.0857 µg·h/mL | Cmax [25]: 0.013 µg/mL | Tmax [26]: 2.17 h | inhibition in vivo at 50 mg/kg [27]: 39% | Activity [28]: Non-toxic | Cp(f) [29]: > 1 µM | inhibition in vivo at 150 mg/kg [30]: 30% | Cp(f) [31]: 5 µM | Activity [32]: Toxic
